Screening data as filed in PubChem.
HSP90 inh – inhibitors of HSP90 luciferase refolding in rabbit reticulocyte lysate | inhibition, % at 5.6 µM | 290,000 compounds, 0.91% hits | luciferase refolding luminescence, 3 h;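 active = inhibition above the screen-wide mean plus 3 SD, computed separately per campaign, cut at about 16% in these data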;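 also: inhibitors lower the luminescence because luciferase stays unfolded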
SENP1 FRET inh – inhibitors of human SENP1 SUMO protease catalytic domain | Q9P0U3 | recombinant SENP1 catalytic domain, CyPet-SUMO1-YPet FRET cleavage | inhibition, % at 10 µM | 360,000 compounds, 0.21% hits;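 active = inhibition at least 30% at 10 µM, raw YFP signal under a set limit, fluorescence ratio 0.5 to 1.5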
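material = recombinant human SENP1 catalytic domain, His6-tagged | quantity = 20 pM enzyme | reagent = 25 nM SUMO1 FRET substrate | compound dosing = 10 µM single point, 0.5% DMSO | timing = 50 min enzyme reaction, room temperature, light-protected | detection = FRET, CFP and YFP emission | control set = no-enzyme low, enzyme-DMSO high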
SENP8 block-1 – SENP8 protease inhibition; Q96LD8; purified SENP8, Z-RLRGG-aminoluciferin cleavage, luminescence; inhibition, % at 10 µM; 330,000 compounds, 1.2% hits; in the data active = inhibition above about 50%
Target sequence (Q96LD8 whole entry, looked up): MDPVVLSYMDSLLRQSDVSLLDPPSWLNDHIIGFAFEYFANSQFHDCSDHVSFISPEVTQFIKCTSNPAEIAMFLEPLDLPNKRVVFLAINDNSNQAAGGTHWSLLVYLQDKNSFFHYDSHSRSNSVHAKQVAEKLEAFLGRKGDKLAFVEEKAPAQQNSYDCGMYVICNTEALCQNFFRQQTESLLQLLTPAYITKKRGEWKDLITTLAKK
SENP7 inh – blocks the human protease SENP7; Q9BQF6; recombinant SENP7, Z-RLRGG-aminoluciferin luminescence, 40 min; inhibition, % at 5 µM; 330,000 compounds, 1.5% hits; AID 434973;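 active = inhibition above about 50% at the single test dose, limit read from the data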
Target sequence (Q9BQF6 706-1050 limits assumed): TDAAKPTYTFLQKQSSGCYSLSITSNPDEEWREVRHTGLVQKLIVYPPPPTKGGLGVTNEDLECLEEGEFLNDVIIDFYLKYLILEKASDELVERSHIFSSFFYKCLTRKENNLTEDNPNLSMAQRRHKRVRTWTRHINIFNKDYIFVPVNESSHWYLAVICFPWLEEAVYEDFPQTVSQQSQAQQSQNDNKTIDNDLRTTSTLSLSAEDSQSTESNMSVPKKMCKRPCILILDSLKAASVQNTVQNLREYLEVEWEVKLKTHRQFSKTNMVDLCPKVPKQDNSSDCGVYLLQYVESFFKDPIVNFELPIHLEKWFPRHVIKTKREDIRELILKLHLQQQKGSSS
SENP6 block – inhibitors of human SENP6 protease | AID 2599 | 330,000 compounds, 1.8% hits | Recombinant SENP6 catalytic domain, aminoluciferin luminescence | Q9GZR1 | inhibition, % at 10 µM;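 active = inhibition above about 50% at the single tested dose, limit read from the data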
SENP8 block-2 – inhibitors of human SENP8 protease. Q96LD8. recombinant SENP8, Nedd8 substrate fluorescence. inhibition, % at 20 µM. 360,000 compounds, 0.64% hits. AID 602440; in the data active = inhibition mostly above about 40%, no sharp cut-off; inactive = mostly below about 27%
SENP8 conf – confirmation of human SENP8 protease inhibitors; shares compounds with SENP7 inh; Recombinant SENP8, Z-RLRGG-aminoluciferin luminescence, 60 min; inhibition, % at 12.5 µM; 6,200 compounds, 40% hits; AID 488912;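 active = mean inhibition across replicates above about 50%, limit read from the data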
SENP6 confirm – confirmation of human SENP6 protease inhibitors; shares compounds with SENP7 inh; recombinant SENP6, Z-RLRGG-aminoluciferin luminescence; inhibition, % at 12.5 µM; 6,200 compounds, 58% hits; AID 488915
SENP7 conf – human SENP7 inhibition, confirmed. AID 488917. 6,200 compounds, 69% hits. inhibition, % at 12.5 µM. recombinant SENP7, Z-RLRGG-aminoluciferin luminescence, 40 min. shares compounds with SENP7 inh
Casp3 select – inhibits human caspase-3 in SENP selectivity test. shares compounds with SENP7 inh. purified caspase-3, Z-DEVD-aminoluciferin luminescence, 60 min. inhibition, % at 12.5 µM. 6,200 compounds, 60% hits;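 active = mean inhibition above about 50%, limit read from the data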
SENP luc ctr – counter-screen for SENP inhibitors: luminescence interference; shares compounds with SENP7 inh; Pre-incubated SENP8/Z-RLRGG-aminoluciferin, luciferase luminescence interference; inhibition, % at 12.5 µM; 6,200 compounds, 39% hits;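 active = mean inhibition above about 50% when retested at one dose, limit read from the data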
Numbers stand for hits. Rows were chosen to be rich in hits. Some 2.9% of all compounds tested hit in one or more screens of this group.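 The calls were made as follows, unless noted: active = mean inhibition above about 50% in the one-dose retest (limit read from the data); inactive = the rest.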

CN1C(=O)C(=Cc2ccccc2OCc2ccc(Cl)cc2)C(=O)N(C)C1=O was read as HSP90 inh inactive, SENP1 FRET inh inactive, SENP8 block-1 inactive, SENP7 inh 63.8, SENP6 block 75.1, SENP8 block-2 inactive, SENP8 conf inactive, SENP6 confirm 57.2, SENP7 conf 76.2, Casp3 select 51.9 and SENP luc ctr 69.8.
`Oc1ccc2c3c1O[C@H]1c4[nH]c5ccccc5c4C[C@@]4(O)C(C2)N(CC2CC2)CC[C@]314` gave HSP90 inh inactive, SENP8 block-1 inactive, SENP7 inh inactive and SENP6 block inactive.
Screening CCC(COC(=O)NC)NC(=O)Oc1cccc(C)c1 (stereo not drawn) returned HSP90 inh inactive, SENP1 FRET inh inactive, SENP8 block-1 inactive, SENP7 inh inactive, SENP6 block inactive and SENP8 block-2 inactive.
COc1ccc(/C=C/C2=CCN(C)CC2)cc1 was read as HSP90 inh inactive, SENP1 FRET inh inactive, SENP8 block-1 inactive, SENP7 inh inactive, SENP6 block inactive and SENP8 block-2 inactive.
Cc1cccc(N/N=C/c2c(O)[nH]c(=S)[nH]c2=O)c1 was read as SENP1 FRET inh inactive, SENP8 block-1 83.7, SENP7 inh inactive, SENP6 block inactive, SENP8 block-2 inactive, SENP8 conf 93.9, SENP6 confirm 94.5, SENP7 conf 100.9, Casp3 select 96.4 and SENP luc ctr 58.4.
`CN1CC=C(/C=C/c2ccc(-c3ccccc3)cc2)CC1` gave HSP90 inh inactive, SENP8 block-1 75.6, SENP7 inh 81.5, SENP6 block 85.9, SENP8 conf 71.6, SENP6 confirm 87.6, SENP7 conf 97.3, Casp3 select 87.7 and SENP luc ctr 71.7.
For COc1ccc(OC)c(N2C(=O)/C(=C/c3ccco3)C(=O)NC2=S)c1 the results were HSP90 inh inactive, SENP8 block-1 inactive, SENP7 inh inactive and SENP6 block inactive.
COC(=O)C1=C(c2cccc(OCc3ccccc3)c2)C[C@@H]2CC[C@H]1N2C(=O)NCc1cccc(C(F)(F)F)c1 was read as SENP1 FRET inh inactive, SENP8 block-1 inactive, SENP7 inh inactive, SENP6 block inactive and SENP8 block-2 inactive.
`COc1ccc(Cc2nccc3cc(OC)c(OC)cc23)cc1OC` gave HSP90 inh inactive, SENP1 FRET inh inactive, SENP8 block-1 inactive, SENP7 inh inactive, SENP6 block 63.9, SENP8 block-2 55.4, SENP8 conf inactive, SENP6 confirm inactive, SENP7 conf inactive, Casp3 select inactive and SENP luc ctr inactive.
Screening CC(C)CCNC(=O)c1c(N)n(Cc2ccc3c(c2)OCO3)c2nc3ccccc3nc12 returned HSP90 inh inactive, SENP1 FRET inh inactive, SENP8 block-1 81.8, SENP7 inh 57.6, SENP6 block 72.0, SENP8 block-2 inactive, SENP8 conf inactive, SENP6 confirm inactive, SENP7 conf inactive, Casp3 select inactive and SENP luc ctr inactive.
Screening COc1cc2c(cc1OC)-c1c(OC)c(OC)cc3c1[C@H](C2)N(C)CC3 returned HSP90 inh inactive, SENP1 FRET inh inactive, SENP8 block-1 inactive, SENP7 inh 51.6, SENP6 block 83.0, SENP8 block-2 inactive, SENP8 conf inactive, SENP6 confirm 66.0, SENP7 conf inactive, Casp3 select inactive and SENP luc ctr inactive.
Screening FC(F)(F)c1ccccc1N1CC1c1ccncc1 (stereo not drawn) returned HSP90 inh inactive, SENP1 FRET inh inactive, SENP8 block-1 inactive, SENP7 inh inactive, SENP6 block inactive and SENP8 block-2 inactive.
Screening COc1ccc(OC)c(N2C(=O)NC(=O)/C(=C/c3ccc([N+](=O)[O-])s3)C2=O)c1 returned HSP90 inh inactive, SENP1 FRET inh inactive, SENP8 block-1 inactive, SENP7 inh inactive, SENP6 block 55.0, SENP8 block-2 62.9, SENP8 conf inactive, SENP6 confirm inactive, SENP7 conf inactive, Casp3 select inactive and SENP luc ctr inactive.
CC(C)CNC(=O)c1c(N)n(Cc2ccc3c(c2)OCO3)c2nc3ccccc3nc12 was read as HSP90 inh inactive, SENP1 FRET inh inactive, SENP8 block-1 90.9, SENP7 inh 73.2, SENP6 block 91.3, SENP8 block-2 inactive, SENP8 conf inactive, SENP6 confirm inactive, SENP7 conf inactive, Casp3 select inactive and SENP luc ctr inactive.
For CNC(=O)Oc1cccc(-c2cn3cc(Cl)ccc3n2)c1 the results were HSP90 inh 48.9, SENP1 FRET inh inactive, SENP8 block-1 83.2, SENP7 inh 83.2, SENP6 block 85.3, SENP8 block-2 inactive, SENP8 conf 92.4, SENP6 confirm 94.7, SENP7 conf 101.7, Casp3 select 94.8 and SENP luc ctr 92.0.
Screening CCCNC(=O)c1c(N)n(Cc2ccco2)c2nc3ccccc3nc12 returned HSP90 inh inactive, SENP8 block-1 inactive, SENP7 inh inactive and SENP6 block inactive.
COc1ccc(Cn2c(N)c(C(=O)NCc3ccco3)c3nc4ccccc4nc32)cc1OC was read as HSP90 inh inactive, SENP1 FRET inh inactive, SENP8 block-1 52.3, SENP7 inh inactive, SENP6 block 74.4, SENP8 block-2 inactive, SENP8 conf inactive, SENP6 confirm inactive, SENP7 conf inactive, Casp3 select inactive and SENP luc ctr inactive.
Screening CCOC(=O)CC(NC(=O)C(Cc1ccc(N(CCCl)CCCl)cc1)NC(C)=O)C(=O)OCC (stereo not drawn) returned HSP90 inh inactive, SENP1 FRET inh inactive, SENP8 block-1 inactive, SENP7 inh inactive, SENP6 block inactive and SENP8 block-2 inactive.
`CCCCCCn1c(=O)c(C(=O)Nc2ncccc2C)c(O)c2ccccc21` gave HSP90 inh inactive, SENP1 FRET inh inactive, SENP8 block-1 inactive, SENP7 inh inactive, SENP6 block inactive and SENP8 block-2 inactive.
For CCC(C(=O)N1CCC2(CC1)OCCO2)n1c2ccccc2c2nc(=O)cc(C)n21 (stereo not drawn) the results were HSP90 inh inactive, SENP1 FRET inh inactive, SENP8 block-1 inactive, SENP7 inh inactive, SENP6 block inactive and SENP8 block-2 inactive.
